Results on six compounds are retold here after ChEMBL document CHEMBL5316375, “Discovery of Novel, Selective Prostaglandin EP4 Receptor Antagonists with Efficacy in Cancer Models” (ACS Med Chem Lett, 2023).

Some results are limits rather than exact numbers.

For data set [1], the target named is T1, Prostaglandin E2 receptor EP3 subtype (Homo sapiens, UniProt P43115).
T1 sequence (P43115 whole entry): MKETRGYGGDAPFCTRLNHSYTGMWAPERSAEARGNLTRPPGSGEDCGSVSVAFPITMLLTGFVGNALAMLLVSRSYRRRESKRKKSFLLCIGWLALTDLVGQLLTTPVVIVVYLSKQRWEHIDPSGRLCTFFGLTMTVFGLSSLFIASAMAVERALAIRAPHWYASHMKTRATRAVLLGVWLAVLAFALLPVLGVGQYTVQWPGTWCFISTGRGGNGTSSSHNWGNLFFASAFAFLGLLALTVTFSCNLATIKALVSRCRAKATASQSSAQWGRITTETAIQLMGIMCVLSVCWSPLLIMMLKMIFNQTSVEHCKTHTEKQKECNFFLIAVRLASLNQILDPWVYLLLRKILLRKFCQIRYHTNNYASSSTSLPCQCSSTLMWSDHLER
Nature of the data set: Antagonist activity at EP3 receptor (unknown origin).

Data set [2] concerns the target T2, Prostaglandin E2 receptor EP2 subtype (Homo sapiens, UniProt P43116). Put plainly: Antagonist activity at EP2 receptor (unknown origin).
The nature of data set [3]: Cmax in Sprague-Dawley rat at 10 mg/kg, po. The data set is classed as ADME, organism-based. Further details: dose 10 mg/kg, route po. As to conditions: in vivo.
Data set [4] is described as follows: AUC (0 to t) in Sprague-Dawley rat at 1 mg/kg, iv. The format is ADME, organism-based. The settings on record: in vivo. On the set-up: dose 1 mg/kg, route iv.
The nature of data set [5]: Plasma protein binding in mouse at 1 uM incubated for 6 hrs by LC-MS/MS analysis. The data set is classed as ADME, cell-free.
A short description of data set [6]: Microsomal stability in human liver microsomes assessed as half life at 1 uM measured for 60 mins by LC-MS/MS analysis. The data set is classed as ADME, Microsome.
Data set [7] addresses T3, Prostaglandin E2 receptor EP1 subtype (Homo sapiens, UniProt P34995).
T3 sequence (P34995 whole entry): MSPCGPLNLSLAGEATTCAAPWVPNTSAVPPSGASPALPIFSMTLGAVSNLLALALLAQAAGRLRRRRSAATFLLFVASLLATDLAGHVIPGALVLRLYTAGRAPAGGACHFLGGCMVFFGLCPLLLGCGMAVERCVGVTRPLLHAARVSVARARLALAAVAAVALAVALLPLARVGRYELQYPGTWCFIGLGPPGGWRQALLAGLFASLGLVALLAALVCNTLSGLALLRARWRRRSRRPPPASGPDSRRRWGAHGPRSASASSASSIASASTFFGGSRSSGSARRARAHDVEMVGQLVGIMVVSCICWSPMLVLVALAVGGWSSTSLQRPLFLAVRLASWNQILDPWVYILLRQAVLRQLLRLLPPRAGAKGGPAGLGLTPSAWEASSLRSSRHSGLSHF
Put plainly: Antagonist activity at EP1 receptor (unknown origin).

A short description of data set [8]: Half life in Sprague-Dawley rat at 1 mg/kg, iv. The data set is classed as ADME, organism-based. As to conditions: in vivo.
Data set [9] can be described thus: Toxicity in BALB/c mouse allografted with CT26 cells assessed as body weight loss at 75 to 150 mg/kg, po qd administered for 11 days and measured every 2 to 3 days. The data set is classed as organism-based. The settings on record: in vivo, 264 h, dose 75-150 mg/kg, time 11 day. Put shortly:
(§1)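 CT-26 tumors in BALB/c mice grown to 100–200 mm3, then animals randomized (n = 6/group). Dosing was oral, once daily for 11 days, in vehicle 0.5% carboxymethylcellulose sodium in PBS. Groups: vehicle, 75 or 150 mg/kg, or E7046 150 mg/kg. Tumor volume, TGI versus vehicle, body weight and day-11 tumor weight were recorded, with Dunnett's test versus vehicle.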

A short description of data set [10]: Toxicity in BALB/c mouse allografted with CT26 cells assessed as reduction in body weight at 75 to 150 mg/kg, po administered daily for 21 days and measured every 2 to 3 days in presence of 300 mg/kg capecitabine. The data set is classed as organism-based. The settings on record: in vivo, 504 h, dose 75-150 mg/kg, time 21 day. Put shortly:
(§2)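 CT-26 tumors in BALB/c mice (n = 6/group) dosed orally once daily from day 8 after implantation until day 21, in vehicle 0.5% carboxymethylcellulose sodium. Groups: vehicle, capecitabine 300 mg/kg alone, or capecitabine 300 mg/kg plus EP4 antagonist at 75 or 150 mg/kg. Tumor volume, TGI versus vehicle, body weight and tumor weight were recorded, with Dunnett's test.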

Data set [11] in a line: AUC (0 to infinity) in Sprague-Dawley rat at 1 mg/kg, iv. The data set is classed as ADME, organism-based. On the set-up: dose 1 mg/kg, route iv. As to conditions: in vivo.
Data set [12] is described as follows: Cmax in Sprague-Dawley rat at 1 mg/kg, iv. Further details: dose 1 mg/kg, route iv. The data set is classed as ADME, organism-based. As to conditions: in vivo.
Data set [13] is described as follows: Plasma protein binding in human at 1 uM incubated for 6 hrs by LC-MS/MS analysis. The data set is classed as ADME, cell-free.
The nature of data set [14]: Tmax at Sprague-Dawley rat at 10 mg/kg, po. The data set is classed as ADME, organism-based. The settings on record: in vivo.
Data set [15] deals with Voltage-gated inwardly rectifying potassium channel KCNH2 (Homo sapiens, UniProt Q12809). Put plainly: Inhibition of hERG. The format is toxicity.
Sequence of Voltage-gated inwardly rectifying potassium channel KCNH2 (Q12809 whole entry): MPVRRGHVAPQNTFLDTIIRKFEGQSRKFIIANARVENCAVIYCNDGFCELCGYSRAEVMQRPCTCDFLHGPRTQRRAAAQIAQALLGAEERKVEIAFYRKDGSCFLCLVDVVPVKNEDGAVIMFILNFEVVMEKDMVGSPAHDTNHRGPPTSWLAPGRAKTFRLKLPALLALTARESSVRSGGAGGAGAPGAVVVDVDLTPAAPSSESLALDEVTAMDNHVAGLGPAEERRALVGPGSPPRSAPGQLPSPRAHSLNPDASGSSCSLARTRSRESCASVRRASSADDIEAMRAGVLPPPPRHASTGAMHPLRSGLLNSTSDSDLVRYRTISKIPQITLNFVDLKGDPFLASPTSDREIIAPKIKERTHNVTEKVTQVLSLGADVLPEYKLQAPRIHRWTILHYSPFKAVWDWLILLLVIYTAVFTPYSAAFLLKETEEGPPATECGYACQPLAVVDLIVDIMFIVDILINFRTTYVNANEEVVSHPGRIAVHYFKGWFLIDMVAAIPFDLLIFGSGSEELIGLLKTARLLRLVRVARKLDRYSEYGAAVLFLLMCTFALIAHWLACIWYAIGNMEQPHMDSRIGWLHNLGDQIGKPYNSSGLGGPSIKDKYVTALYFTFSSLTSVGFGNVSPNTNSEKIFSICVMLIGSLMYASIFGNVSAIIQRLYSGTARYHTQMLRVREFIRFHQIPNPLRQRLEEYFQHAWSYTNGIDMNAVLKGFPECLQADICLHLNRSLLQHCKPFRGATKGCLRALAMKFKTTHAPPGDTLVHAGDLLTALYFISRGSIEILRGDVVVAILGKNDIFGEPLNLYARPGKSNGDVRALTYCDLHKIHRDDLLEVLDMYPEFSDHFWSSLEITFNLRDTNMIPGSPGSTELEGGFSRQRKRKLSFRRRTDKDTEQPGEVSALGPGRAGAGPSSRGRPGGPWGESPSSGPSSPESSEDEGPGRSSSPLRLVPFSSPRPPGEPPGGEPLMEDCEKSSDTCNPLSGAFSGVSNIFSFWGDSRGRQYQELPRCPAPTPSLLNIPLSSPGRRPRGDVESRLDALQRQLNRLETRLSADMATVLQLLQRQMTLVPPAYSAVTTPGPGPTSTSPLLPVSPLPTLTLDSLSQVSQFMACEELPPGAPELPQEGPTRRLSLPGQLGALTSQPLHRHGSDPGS
Data set [16] can be described thus: Volume of distribution at steady state in Sprague-Dawley rat at 1 mg/kg, iv. The format is ADME, organism-based. The settings on record: in vivo, read-out: Vdss.
A short description of data set [17]: Half life in Sprague-Dawley rat at 10 mg/kg, po. The data set is classed as ADME, organism-based. The settings on record: in vivo.
Data set [18] is described as follows: Plasma protein binding in human assessed as parent compound remaining at 1 uM incubated for 6 hrs by LC-MS/MS analysis. The format is ADME, cell-free.
Data set [19] addresses T2, Prostaglandin E2 receptor EP2 subtype. Nature of the data set: Displacement of [3H]-PGE2 from EP2 receptor membrane (unknown origin) measured after 2 hrs by Microscint-O scintillation counting analysis. The format is cell membranes.
A short description of data set [20]: Microsomal stability in rat liver microsomes assessed as half life at 1 uM measured for 60 mins by LC-MS/MS analysis. The format is ADME, Microsome.
Data set [21] is described as follows: Plasma protein binding in mouse assessed as parent compound remaining at 1 uM incubated for 6 hrs by LC-MS/MS analysis. The data set is classed as ADME, cell-free.
Data set [22] in a line: AUC (0 to infinity) in Sprague-Dawley rat at 10 mg/kg, po. The data set is classed as ADME, organism-based. Further details: dose 10 mg/kg, route po. The settings on record: in vivo.
Data set [23] in a line: Plasma protein binding in rat assessed as parent compound remaining at 1 uM incubated for 6 hrs by LC-MS/MS analysis. The format is ADME, cell-free.
Data set [24] in a line: Microsomal stability in mouse liver microsomes assessed as half life at 1 uM measured for 60 mins by LC-MS/MS analysis. The format is ADME, Microsome.
The target in data set [25] is T3, Prostaglandin E2 receptor EP1 subtype. Put plainly: Displacement of [3H]-PGE2 from EP1 receptor membrane (unknown origin) measured after 2 hrs by Microscint-O scintillation counting analysis. The format is cell membranes.
Data set [26] in a line: Clearance in Sprague-Dawley rat at 1 mg/kg, iv. The format is ADME, organism-based. As to conditions: in vivo.
Data set [27] in a line: Plasma protein binding in rat at 1 uM incubated for 6 hrs by LC-MS/MS analysis. The format is ADME, cell-free.
Data set [28] is described as follows: Oral bioavailability in Sprague-Dawley rat at 10 mg/kg. The format is ADME, organism-based. As to conditions: in vivo.
Data set [29] in a line: AUC (0 to t) in Sprague-Dawley rat at 10 mg/kg, po. The format is ADME, organism-based. On the set-up: dose 10 mg/kg, route po. The settings on record: in vivo.
Data set [30] has as its target T1, Prostaglandin E2 receptor EP3 subtype. Nature of the data set: Displacement of [3H]-PGE2 from EP3 receptor membrane (unknown origin) measured after 2 hrs by Microscint-O scintillation counting analysis. The format is cell membranes.
The target in data set [31] is Prostaglandin E2 receptor EP4 subtype (Homo sapiens, UniProt P35408). Nature of the data set: Antagonist activity at human EP4 receptor overexpressed in HEK293 cells assessed as inhibition of PGE2-induced cAMP formation preincubated for 15 mins followed by PGE addition and measured after 30 mins by Eu-cAMP tracer based assay. The data set is classed as functional, cell-based.
Sequence of Prostaglandin E2 receptor EP4 subtype (P35408 whole entry): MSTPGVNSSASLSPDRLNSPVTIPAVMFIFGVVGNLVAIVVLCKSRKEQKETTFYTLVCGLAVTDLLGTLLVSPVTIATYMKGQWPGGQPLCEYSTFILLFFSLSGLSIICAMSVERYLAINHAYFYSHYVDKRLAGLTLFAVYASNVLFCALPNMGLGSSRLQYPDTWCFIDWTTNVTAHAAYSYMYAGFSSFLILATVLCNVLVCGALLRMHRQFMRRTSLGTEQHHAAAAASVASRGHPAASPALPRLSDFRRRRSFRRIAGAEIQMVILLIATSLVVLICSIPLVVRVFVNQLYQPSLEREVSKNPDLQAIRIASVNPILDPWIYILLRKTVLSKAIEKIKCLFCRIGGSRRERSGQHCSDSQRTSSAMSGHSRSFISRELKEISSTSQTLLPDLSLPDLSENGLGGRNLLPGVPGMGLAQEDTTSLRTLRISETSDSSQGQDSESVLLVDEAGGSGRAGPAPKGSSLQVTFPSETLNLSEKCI

Data set [32] can be described thus: Toxicity in BALB/c mouse allografted with CT26 cells assessed as effect on body weight at 300 mg/kg, po administered daily for 21 days and measured every 2 to 3 days. The format is organism-based. As to conditions: in vivo, 504 h, time 21 day. Put shortly:
as §2

The test system of data set [33] is CT26. Nature of the data set: Antitumor activity against mouse CT26 cells allografted in BALB/c mouse assessed as tumor growth inhibition at 300 mg/kg, po qd administered for 21 days starting from day 8 post tumor implantation measured once for every 2 or 3 days relative to control. The data set is classed as functional. The settings on record: CT26, 504 h, time 21 day, read-out: TGI. The procedure, abridged: as §2

The subject of data set [34] is CT26. Put plainly: Antitumor activity against mouse CT26 cells allografted in BALB/c mouse assessed as mean tumor volume at 300 mg/kg, po qd administered for 21 days starting from day 8 post tumor implantation measured once for every 2 or 3 days (reference value: 2036.95 +/- 333.12 mm3). The data set is classed as functional. The settings on record: time 21 day. Put shortly: as §2

Data set [35] deals with CT26. Put plainly: Antitumor activity against mouse CT26 cells allografted in BALB/c mouse assessed as tumor growth inhibition at 150 mg/kg, po qd administered every day for 11 days measured for every 2 or 3 days relative to control. The format is functional. The settings on record: CT26, 264 h, time 11 day, read-out: TGI. Put shortly: as §1
Data set [36] relates to CT26. Put plainly: Antitumor activity against mouse CT26 cells allografted in BALB/c mouse assessed as mean tumor volume at 150 mg/kg, po qd administered every day for 11 days measured for every 2 or 3 days (reference value: 2145.58 +/- 152.9 mm3). The data set is classed as functional. The settings on record: time 11 day. Put shortly:
as §1

T2 sequence (P43116 whole entry): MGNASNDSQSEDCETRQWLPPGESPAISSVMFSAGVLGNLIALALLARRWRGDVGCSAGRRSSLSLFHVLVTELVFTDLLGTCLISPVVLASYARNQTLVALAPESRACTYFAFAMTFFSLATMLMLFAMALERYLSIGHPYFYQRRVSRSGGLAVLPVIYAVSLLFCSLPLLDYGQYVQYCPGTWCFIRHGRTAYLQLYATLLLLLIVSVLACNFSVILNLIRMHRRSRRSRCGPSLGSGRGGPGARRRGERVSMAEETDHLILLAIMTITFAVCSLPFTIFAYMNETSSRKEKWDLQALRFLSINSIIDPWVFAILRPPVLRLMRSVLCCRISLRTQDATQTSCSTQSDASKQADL

`COc1ccc(Br)cc1S(=O)(=O)NC(=O)/C=C/c1ccccc1Cc1ccc2ccccc2c1` registered a half-inhibitory concentration (IC50) in [1] of 0.033 µM.

For `C[C@H](NC(=O)c1c(Nc2cccc(C(F)(F)F)c2)c2ccccc2n1C)c1ccc(C(=O)O)cc1`, the half-maximal inhibitory concentration (IC50) in data set [2] was more than 10 µM; in [7], more than 10 µM; in data set [1], more than 10 µM; in data set [15], more than 40 µM. For the same compound, the Cmax in [3] is 8240 ng/mL; in data set [12], 4630 ng/mL. Moreover, the area under the curve AUC(0-t) in [4] was 3380 ng·h/mL; in data set [29], 25700 ng·h/mL. For the same compound, the PPB is 99.66% in data set [5], 99.68% in [13] and 99.73% in data set [27]. For the same compound, the half-life at 1 µM in data set [6] worked out at 0.404 h; in [20], 4.33 h; in [24], 1.64 h. The half-life in data set [8] was 1.4 h; in [17], 2.7 h. The Activity entry in data set [9] and in [10] was “Non-Toxic” throughout. Moreover, the AUC(0-inf) in [11] amounted to 3420 ng·h/mL; in data set [22] it was 25700 ng·h/mL. The Tmax in data set [14] was determined as 0.5 h. Also, the Vd in [16] was 0.41 L/kg. Besides, the residual activity in data set [18] was 83.02%; in data set [21] it was 70.47%; in data set [23], 88.79%. The Ki in data set [19] is more than 8.8 µM; in data set [25], more than 9.6 µM; in data set [30] it was more than 6.4 µM. The compound also showed a clearance in [26] of 4.95 mL/min/kg. The compound also registered a bioavailability in data set [28] of 76.1%.

As to `Cn1c(C(=O)NC2(c3ccc(C(=O)O)cc3)CC2)c(Nc2cccc(C(F)(F)F)c2)c2ccccc21`, the Ki in data set [19] was more than 8.8 µM; in data set [25] it was more than 9.6 µM; in data set [30], more than 6.4 µM.

For `C[C@H](NC(=O)c1c(Nc2cccc(C(F)(F)F)c2)c2ccccc2n1C)c1ccc(C(N)=O)cc1`, the half-maximal inhibitory concentration (IC50) in [31] was more than 10 µM.

For the compound `CCCCCOC(=O)Nc1nc(=O)n([C@@H]2O[C@H](C)[C@@H](O)[C@H]2O)cc1F` [CAPECITABINE], the Activity entry is “Non-Toxic” in data set [32] and 707.13 mm3 in data set [34]. Further, the inhibition in vivo at 300 mg/kg in [33] turned out to be 67.9%.

`C[C@H](NC(=O)c1c(C(F)F)nn(C)c1Oc1cccc(C(F)(F)F)c1)c1ccc(C(=O)O)cc1` [PALUPIPRANT]: the inhibition in vivo at 150 mg/kg in data set [35] was 25.9%. For the same compound, in data set [36], the Activity is 1619.76 mm3.
